Only some compounds are listed: those with a hit (about 4.6% of all), similar ones and a draw of the others.
TAAR1 antag: human TAAR1 antagonists, primary screen, Fluo-8 calcium fluorescence, CHO RD-HGA16 cells. Trace amine-associated receptor 1 (Homo sapiens), Q96RJ0. antagonist. inhibition, % at 3 µM. actives 1.5% (n = 360,000);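 active = inhibition above a per-plate cutoff, the mean inhibition of test compounds on that plate plus 3 SD, cut at about 49% in these data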;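 also: 0% = DMSO plus EC80 beta-PEA response and 100% = DMSO alone without agonist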
Target sequence (Q96RJ0 whole entry, looked up): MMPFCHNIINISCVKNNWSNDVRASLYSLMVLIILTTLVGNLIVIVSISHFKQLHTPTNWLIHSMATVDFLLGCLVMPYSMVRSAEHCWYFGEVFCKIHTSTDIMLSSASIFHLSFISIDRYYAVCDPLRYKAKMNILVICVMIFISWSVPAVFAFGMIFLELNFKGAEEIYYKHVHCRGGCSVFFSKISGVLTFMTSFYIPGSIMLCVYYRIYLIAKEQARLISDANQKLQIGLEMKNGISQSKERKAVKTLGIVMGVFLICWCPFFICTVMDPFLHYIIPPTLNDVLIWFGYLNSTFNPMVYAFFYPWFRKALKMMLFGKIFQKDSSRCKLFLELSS
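Test system – hTAAR1-expressing CHO RD-HGA16 cells, Gα16-coupled · Reagent – β-PEA at EC80 concentration, post-compound challenge · Compound dosing – 3 µM, single point · Timing – 140 s kinetic read after compound, 140 s after agonist · Detection – Fluo-8 intracellular calcium dye fluorescence, real-time kinetic reads · Control set – DMSO and EC80 PEA controls · Repeats – n of 1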
CHO parental Ca: ATP-evoked calcium signal inhibitors, parental CHO, primary screen, counter-screen for OX1R antagonist project, cell-based, fluorescence, Fluo-8 calcium dye | parental CHO-K1, ATP-induced calcium, Fluo-8 fluorescence | actives 0.63% (n = 330,000) | inhibition, % at 5.6 µM;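 active = inhibition above that plate's mean sample inhibition plus 3 SD, cut at about 26% in these data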;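 also: 0% = ATP-challenged DMSO wells and 100% = DMSO wells without ATP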
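Assay system: parental CHO cells; Read-out basis: percent inhibition of ATP-evoked calcium rise, normalized to controls; Benchmarks: ATP and no-ATP DMSO wells; Compound dosing: single nominal dose of 5.6 µM per compound; Signal: Fluo-8 calcium dye fluorescence; Also added: ATP as calcium-mobilizing challenge; Repeats: singlicate.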
OX1R antag-1: antagonists of human orexin 1 receptor (OX1R); OX1R-expressing cells, FRET antagonist read-out; inhibition, % at 6.6 µM; actives 1.8% (n = 330,000); AID 485270, 2010; in the data active = inhibition mostly above about 38%, no sharp cut-off; inactive = mostly below about 40%;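 also: 0% = agonist challenge alone and 100% = reference antagonist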
TAAR1 ag: human TAAR1 agonists, primary screen, Fluo-8 calcium fluorescence, CHO RD-HGA16 cells; Trace amine-associated receptor 1 (Homo sapiens), Q96RJ0; vehicle wells 0%, saturating PEA agonist 100%; activation, % at 3 µM; actives 0.99% (n = 360,000); AID 624467, 2012;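 active = activation above the mean activation of all test compounds in the run plus 3 SD, cut at about 38% in these data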
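Assay system – CHO-derived RD-HGA16 cells with stable Gα16 and human TAAR1 · Compound dosing – one-point dosing at 3 µM (nominal) · Incubation – 17-24 h seeding, 75 min 37 °C dye, 30 min RT · Measured by – kinetic Fluo-8 calcium fluorescence · Control set – DMSO vehicle as 0%, PEA at EC100 as 100% · Repeats – single well for each compound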
GPR7 antagonist: GPR7 receptor antagonists, primary screen, cell-based, fluorescence, single concentration; Neuropeptides B/W receptor type 1 (Homo sapiens), P48145; GPR7-expressing cells, fluorescence antagonist assay; inhibition, % at 4.4 µM; actives 1.1% (n = 290,000); AID 1861, 2009; in the data active = inhibition above about 16%, passing the limit was not always enough;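 also: cells stimulated with the agonist NPW; 0% = agonist with vehicle and 100% = vehicle without agonist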
Target sequence (P48145 whole entry, looked up): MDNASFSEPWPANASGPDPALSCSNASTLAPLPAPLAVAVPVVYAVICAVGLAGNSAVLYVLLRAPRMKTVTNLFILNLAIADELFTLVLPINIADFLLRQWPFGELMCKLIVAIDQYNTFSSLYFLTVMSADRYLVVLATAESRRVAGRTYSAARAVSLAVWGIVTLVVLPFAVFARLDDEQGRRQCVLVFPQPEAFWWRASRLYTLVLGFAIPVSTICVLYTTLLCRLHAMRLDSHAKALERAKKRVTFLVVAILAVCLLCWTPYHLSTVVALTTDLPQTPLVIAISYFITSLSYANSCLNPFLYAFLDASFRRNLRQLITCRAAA
OX1R antag-2: OX1R (HCRTR1) antagonists, primary screen, fluorescence, CHO/OX1R cells, Fluo-8 calcium, orexin A; Fluo-8 calcium fluorescence; inhibition, % at 5 µM; actives 0.43% (n = 330,000);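 active = inhibition above its plate's threshold, mean inhibition of all tested compounds on the plate plus 3 SD, cut at about 37% in these data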;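 also: 0% = orexin A challenge wells and 100% = SB-334867-A antagonist wells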
GPR7 antag cf: GPR7 receptor antagonists, confirmation, cell-based, fluorescence, single concentration | shares compounds with GPR7 antagonist | GPR7-expressing cells, calcium fluorescence antagonist mode | inhibition, % at 4.4 µM | actives 52% (n = 2,400) | AID 1952, 2009; in the data active = inhibition above about 24%;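 also: stimulated with the GPR7 agonist NPW; 0% = agonist plus vehicle and 100% = vehicle alone without agonist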
MCHR1 antagonist: MCHR1 antagonists in cells, counter-screen for GPR7 antagonist project, cell-based, fluorescence, human; actives 62% (n = 2,400); MCHR1-expressing cells, fluorescence antagonist assay; inhibition, % at 4.4 µM; shares compounds with GPR7 antagonist; AID 2148, 2009; in the data active = inhibition above about 22%;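 also: 0% = vehicle with agonist and 100% = vehicle without agonist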
The depositor's hits bear a star.

COCCn1c(-c2ccc(OC)cc2)nc2ccccc21 was read as TAAR1 antag 6, CHO parental Ca -14, OX1R antag-1 32, TAAR1 ag 1, GPR7 antagonist -12 and OX1R antag-2 -32.
Screening Cc1cc2c(c(SCC(=O)NCc3ccccc3Cl)n1)C(=O)OC2 returned TAAR1 antag -17, CHO parental Ca -19, OX1R antag-1 19, TAAR1 ag 1, GPR7 antagonist -6 and OX1R antag-2 -20.
`COc1cccc(CN(C)C(=S)Nc2ccc(C)c(C)c2)c1` gave TAAR1 antag -7, CHO parental Ca -4, OX1R antag-1 6, TAAR1 ag -1, GPR7 antagonist -9 and OX1R antag-2 -15.
CC(C)[C@H](NC(=O)N1CCOCC1)C(=O)N1CCC[C@H]1C(=O)NCc1ccccc1 was read as TAAR1 antag 13 and TAAR1 ag 0.
`CCCCCCN1C=C/C(=C\C=C(C#N)C#N)c2ccccc21` gave TAAR1 antag 13, CHO parental Ca -1, OX1R antag-1 46, TAAR1 ag 10, GPR7 antagonist -6 and OX1R antag-2 10.
For CC1(C(=O)NS(=O)(=O)c2ccc(C#N)cc2)CCN1C(=O)Cc1ccc(Cl)cc1Cl (centres undefined) the results were TAAR1 antag 10 and TAAR1 ag 0.
Cc1ccc(S(=O)(=O)Oc2ccc(/C=C3\C(=N)N4N=C(S(C)(=O)=O)SC4=NC3=O)cc2)cc1 was read as TAAR1 antag 5, CHO parental Ca 24, OX1R antag-1 23, TAAR1 ag -2, GPR7 antagonist 30*, OX1R antag-2 2, GPR7 antag cf 14 and MCHR1 antagonist 8.
For Cc1ccc(CN(C(=O)c2c(F)cccc2F)C2CC(C)(C)NC(C)(C)C2)o1 the results were TAAR1 antag 5, CHO parental Ca 0, OX1R antag-1 12, TAAR1 ag 5, GPR7 antagonist 25*, OX1R antag-2 -12, GPR7 antag cf 9 and MCHR1 antagonist 3.
O=C(Nc1ccc(F)cc1)c1cccc(N2C(=O)C3C4C=CC(C5CC45)C3C2=O)c1 (centres undefined) was read as TAAR1 antag 40, CHO parental Ca -8, OX1R antag-1 15, TAAR1 ag 9, GPR7 antagonist 26*, OX1R antag-2 -20, GPR7 antag cf 24* and MCHR1 antagonist 45*.
COc1ccc(S(=O)(=O)N2CCC(C(=O)NCc3ccco3)CC2)cc1 was read as TAAR1 antag -5, CHO parental Ca -12, OX1R antag-1 18, TAAR1 ag 2, GPR7 antagonist 80*, OX1R antag-2 -19, GPR7 antag cf 24* and MCHR1 antagonist 2.
Screening O=C1C2C3C=CC(C3)C2C(=O)N1CCc1ccccc1 (centres undefined) returned TAAR1 antag -5, CHO parental Ca -6, OX1R antag-1 24, TAAR1 ag 0, GPR7 antagonist -2 and OX1R antag-2 -6.
Screening CN1CCCCC(NC(=O)CCCl)C1=O (centres undefined) returned TAAR1 antag -14 and TAAR1 ag 0.
`c1ccc(Cc2nnc(-c3ccccc3)o2)cc1` gave TAAR1 antag 23, CHO parental Ca -7, OX1R antag-1 1, TAAR1 ag 8, GPR7 antagonist 69*, OX1R antag-2 0, GPR7 antag cf 71* and MCHR1 antagonist 60*.
CCC(C)(C(=O)NC1CCCC1)N(C(=O)CC1NC(=O)NC1=O)c1ccc(C)cc1 (centres undefined) was read as TAAR1 antag -15, CHO parental Ca -4, OX1R antag-1 8, TAAR1 ag 2, GPR7 antagonist -5 and OX1R antag-2 -27.
O=C(COC(=O)c1c[nH]c2ccccc12)Nc1ccccc1 was read as TAAR1 antag 12, CHO parental Ca -4, OX1R antag-1 12, TAAR1 ag 9 and OX1R antag-2 -4.
For CC(C)(C)NC(=O)C(c1cc2ccccc2o1)n1c(=O)c(-c2ccccc2)nc2ccccc21 (centres undefined) the results were TAAR1 antag -31 and TAAR1 ag 2.
`O=C(NC1CCSc2ccccc21)c1cccc(Br)c1` (centres undefined) gave TAAR1 antag -2, CHO parental Ca -13, OX1R antag-1 25, TAAR1 ag -1, GPR7 antagonist 27*, OX1R antag-2 -17, GPR7 antag cf 12 and MCHR1 antagonist 19.
For O=C(Cc1ccc(S(=O)(=O)N2CCCCC2)s1)Nc1ccc(F)cc1F the results were TAAR1 antag -13, CHO parental Ca -4, OX1R antag-1 14, TAAR1 ag 1, GPR7 antagonist 35*, OX1R antag-2 -7, GPR7 antag cf 20 and MCHR1 antagonist 19.
For Cc1ccccc1OCC(O)Cn1c2ccccc2c2ccccc21 (centres undefined) the results were TAAR1 antag 7, CHO parental Ca -19, OX1R antag-1 8, TAAR1 ag -1, GPR7 antagonist -14 and OX1R antag-2 -29.
O=C(c1cccs1)N1CCC(c2ccccc2)C1 (centres undefined) was read as TAAR1 antag 11, CHO parental Ca -13, OX1R antag-1 17, TAAR1 ag 16, GPR7 antagonist 21*, OX1R antag-2 -4, GPR7 antag cf 7 and MCHR1 antagonist -5.
For CN(C(=O)CC1C(=O)NCCN1Cc1ccc(F)c(F)c1)C1CCCCC1 (centres undefined) the results were TAAR1 antag -24, CHO parental Ca -21, OX1R antag-1 7, TAAR1 ag 1, GPR7 antagonist 3 and OX1R antag-2 -41.
Screening Cc1cccn2c(CN[C@@H]3CCCC[C@H]3c3ccccc3)c(C(=O)N3CCOCC3)nc12 returned TAAR1 antag 31, CHO parental Ca -21, OX1R antag-1 28, TAAR1 ag 8, GPR7 antagonist 29*, OX1R antag-2 -58, GPR7 antag cf 19 and MCHR1 antagonist 25*.
For O=C(Cn1nc(-c2ccccc2)ccc1=O)NCc1ccc2c(c1)OCO2 the results were TAAR1 antag -3, CHO parental Ca -9, OX1R antag-1 72*, TAAR1 ag 18, GPR7 antagonist 18 and OX1R antag-2 0.

From PubChem BioAssay
